Results: ChEMBL document CHEMBL1126728, “Synthesis and biochemical evaluation of the CBI-PDE-I-dimer, a benzannelated analog of (+)-CC-1065 that also produces delayed toxicity in mice” (J Med Chem, 1993)

Assays:
[1] = system: L1210; assay: In vitro cytotoxicity against mouse leukemia L1210 cells was determined; assay type: functional, cell-based
How it was run: (§1)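 L1210 mouse leukemia cells in RPMI 1634 supplemented with 5% fetal calf serum, 0.075% sodium bicarbonate, penicillin and streptomycin. Drug added to cultures at about 5 × 10^3 cells/mL, incubated 3 days at 37 °C. Cell number counted with a Coulter counter; IC50 in nM, run side by side with the corresponding CPI analog.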

[2] = system: Mus musculus; assay: in vivo percent increase in lifespan (ILS) at the optimum dose in L1210 cells; assay type: functional
How it was run: (§2)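 L1210 leukemia, passaged in syngeneic DBA/2 female mice, was implanted i.p. at 10^6 cells/mouse on day 0; one i.v. dose on day 1 (2% DMA/10% Emulphor EL-620P/88% water); 6 mice per group; dose-response run. Optimal dose = greatest efficacy with ≤15% drug-related deaths. %ILS = (median survival treated/median survival vehicle control − 1) × 100, counting long-term survivors.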

[3] = system: Mus musculus; assay: Optimum antitumor dose (OD) against L1210 mouse leukemia cells implanted intraperitoneally in CD2F1 mice; assay type: functional
How it was run: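 L1210 cells passaged in DBA/2 female mice, implanted ip (10^6 cells/mouse) in CD2F1 mice, 6 per group, on day 0. Single iv dose 24 h later (day 1) in 2% DMA, 10% Emulphor EL-620P, 88% sterile water; dose response run. Optimum dose (µg/kg) is the dose giving greatest ILS (median survival) with ≤15% drug-related deaths.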

[4] = system: Mus musculus; assay: Median day of death (MDD) in normal (Non tumor bearing) mice treated with a single i.v. dose at 25 ug/kg; assay type: functional
How it was run: (§3)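 Non-tumor-bearing mice got one intravenous injection in a vehicle of 2% DMA, 10% Emulphor EL-620P and 88% sterile water. Survival was followed for 90 days, which ended the experiment. Six mice per dose group; the value is the median day of death. Deaths after more than 28 days counted as delayed.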

[5] = system: Mus musculus; assay: Median day of death (MDD) in normal (Non tumor bearing) mice treated with a single i.v. dose at 50 ug/kg; assay type: functional; how it was run: as §3
[6] = system: Mus musculus; assay: Median day of death (MDD) in normal (Non tumor bearing) mice treated with a single i.v. dose at 400 ug/kg; assay type: functional; how it was run: as §3
[7] = system: Mus musculus; assay: Median day of death (MDD) in normal (Non tumor bearing) mice treated with a single i.v. dose at 200 ug/kg; assay type: functional; how it was run: as §3
[8] = system: Mus musculus; assay: Optimum antitumor dose (OD) against L1210 mouse leukemia cells implanted intraperitoneally in CD2F1 mice (Highest dose tested); assay type: functional; how it was run: as §2
[9] = system: Mus musculus; assay: Median day of death (MDD) in normal (Non tumor bearing) mice treated with a single i.v. dose at 100 ug/kg; assay type: functional; how it was run: as §3
[10] = system: L1210; assay: In vitro cytotoxicity against mouse leukemia L1210 cells; assay type: functional, cell-based; how it was run: as §1

SMILES | IC50 [1] | ILS [2] | OD [3] | also measured
O=C1C=C2N(C(=O)c3cc4ccccc4[nH]3)CC3C[C@@]23c2ccccc21 (single isomer, unassigned; (+)) | 0.1 nM | 50% | 0.8 mg/kg | 
COc1c(O)c2c(c3cc(C(=O)N4CCc5c4c(O)c(OC)c4[nH]c(C(=O)N6C[C@H]7C[C@@]78C6=CC(=O)c6[nH]cc(C)c68)cc54)[nH]c13)CCN2C(N)=O [(+)-CC-1065] |  |  |  | MDD [4]: 42; MDD [5]: 41
COc1c(O)c2c(c3cc(C(=O)N4CCc5c4c(O)c(OC)c4[nH]c(C(=O)N6CC7C[C@]78C6=CC(=O)c6ccccc68)cc54)[nH]c13)CCN2C(N)=O (single isomer, unassigned; (-)) | 0.01 nM | 6% | 0.2 mg/kg | MDD [6]: 5
CC(=O)N1CC2C[C@@]23C1=CC(=O)c1ccccc13 (single isomer, unassigned; (+)) | 5 nM |  |  | 
Cc1c[nH]c2c1[C@@]13CC1CN(C(=O)c1cc4cc(NC(=O)c5cc6ccccc6[nH]5)ccc4[nH]1)C3=CC2=O (some centres not stated) |  | 83% | 0.1 mg/kg | MDD [7]: 3
O=C1C=C2N(C(=O)c3cc4ccccc4[nH]3)CC3C[C@]23c2ccccc21 (single isomer, unassigned; (-)) | 12 nM |  |  | 
O=C(Nc1ccc2[nH]c(C(=O)N3CC4C[C@]45C3=CC(=O)c3ccccc35)cc2c1)c1cc2ccccc2[nH]1 (single isomer, unassigned; (-)) | 0.3 nM | 50% |  | OD [8]: 1.6 mg/kg
CC(=O)N1CC2C[C@]23C1=CC(=O)c1ccccc13 (single isomer, unassigned; (-)) | 70 nM |  |  | 
O=C(Nc1ccc2[nH]c(C(=O)N3CC4C[C@@]45C3=CC(=O)c3ccccc35)cc2c1)c1cc2ccccc2[nH]1 (single isomer, unassigned; (+)) | 0.006 nM | 67% | 0.1 mg/kg | MDD [7]: 7
COc1c(O)c2c(c3cc(C(=O)N4CCc5c4c(O)c(OC)c4[nH]c(C(=O)N6CC7C[C@@]78C6=CC(=O)c6ccccc68)cc54)[nH]c13)CCN2C(N)=O (some centres not stated) | 0.02 nM | 28% | 0.2 mg/kg | MDD [9]: 41; MDD [7]: 38; MDD [4]: 48; MDD [6]: 5; MDD [5]: 42
OC1=CC2=NCC3C[C@@]23c2ccccc21 (some centres not stated) | 230 nM |  |  | 
OC1=CC2=NCC3C[C@]23c2ccccc21 (some centres not stated) |  |  |  | IC50 [10]: 6600 nM
